Rows were chosen to be rich in hits. Some 2% of all compounds tested hit in one or more screens of this group.
CHRM5 PAM = CHRM5 positive allosteric modulation; P08912; CHO-K1 hM5, Fluo-8 calcium, ACh EC20 PAM; 0% = ACh EC20, 100% = ACh EC100; activation, % at 3 µM; actives 0.3% (n = 360,000); AID 624038;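 active = activation above the run cutoff, the mean activation of all test compounds plus 3 SD, cut at about 18% in these data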
Target sequence (P08912 whole entry, looked up): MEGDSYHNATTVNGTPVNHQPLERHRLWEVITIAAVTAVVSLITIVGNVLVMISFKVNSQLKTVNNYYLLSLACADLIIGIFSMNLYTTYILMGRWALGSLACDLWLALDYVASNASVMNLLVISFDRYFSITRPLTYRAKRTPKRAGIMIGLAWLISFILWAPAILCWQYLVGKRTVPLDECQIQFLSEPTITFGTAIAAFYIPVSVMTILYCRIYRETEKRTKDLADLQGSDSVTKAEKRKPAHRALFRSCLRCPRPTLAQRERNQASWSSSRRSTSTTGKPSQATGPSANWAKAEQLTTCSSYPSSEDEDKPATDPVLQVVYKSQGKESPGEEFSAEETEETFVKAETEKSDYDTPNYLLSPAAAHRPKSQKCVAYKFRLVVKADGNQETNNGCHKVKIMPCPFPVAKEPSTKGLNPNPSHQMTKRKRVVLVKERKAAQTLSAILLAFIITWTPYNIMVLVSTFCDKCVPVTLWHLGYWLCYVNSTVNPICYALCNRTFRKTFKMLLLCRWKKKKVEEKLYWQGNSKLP
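Probe or stimulus: acetylcholine, EC20 level; Assay system: human M5 receptor in CHO-K1 cells; Schedule: compound preincubation 140 s before EC20 acetylcholine addition; Technique: intracellular calcium via Fluo-8 fluorescence; Dosing: single-point, 3 µM nominal; Read-out basis: percent activation from peak-over-basal fluorescence ratio, scaled EC20-to-EC100 acetylcholine; Repeats: one well per compound, no replicates.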
CHRM5 antagonist = antagonists of human muscarinic M5 receptor (CHRM5); P08912; CHO-hM5 cells, Fluo-8 calcium fluorescence, ACh EC80; inhibition, % at 3 µM; actives 0.59% (n = 360,000); AID 624040;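 active = inhibition above a per-plate cutoff, the mean of that plate's test compounds plus 3 SD, cut at about 27% in these data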
M1 antag = blocks human M1 muscarinic receptor | P11229 | CHO-K1 hM1, Fluo-8 calcium fluorescence, ACh EC80 antagonist | inhibition, % at 3 µM | actives 1.3% (n = 360,000) | AID 588852;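 active = percent inhibition above its own plate's cutoff, namely the mean of that plate's compound wells plus 3 SD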;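 also: peak over basal fluorescence ratio during 140 s after agonist addition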
CHRM1 PAM = potentiates human M1 receptor response to acetylcholine | P11229 | CHO-K1 hM1, Fluo-8 calcium fluorescence, ACh EC20; 0% = ACh EC20, 100% = maximal ACh | activation, % at 3 µM | actives 0.088% (n = 360,000) | AID 588819; in the data active = activation above about 19%, passing the limit was not always enough
M5 ag = agonists of human muscarinic M5 receptor (CHRM5) | CHO-K1 hM5 cells, Fluo-8 calcium fluorescence; 0% DMSO wells, 100% maximal acetylcholine response | actives 0.19% (n = 360,000) | AID 624037 | activation, % at 3 µM;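 active = activation above the run's mean over test compounds plus 3 SD, cut at about 23% in these data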;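 also: signal is peak over basal fluorescence ratio across the kinetic read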
CHRM1 agonist = human M1 muscarinic receptor agonism | P11229 | CHO-K1 hM1, Fluo-8 calcium fluorescence, agonist mode; 0% DMSO, 100% acetylcholine EC100 | activation, % at 3 µM | actives 0.33% (n = 360,000);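 active = activation above the run's mean compound activation plus 3 SD, cut at about 16% in these data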;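 also: peak over basal fluorescence ratio within a 140 s kinetic read after compound addition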
Hits are given with their value; 0 = inactive; - = no result given.

SMILES | CHRM5 PAM | CHRM5 antagonist | M1 antag | CHRM1 PAM | M5 ag | CHRM1 agonist
CCC(=O)N1CCN(c2ccccc2NC(=O)COc2cc(C)ccc2C(C)C)CC1 | 0 | 27 | 0 | 0 | 0 | 0
CCCNC(=O)C1(C)CCN(Cc2ccc(OCc3ccccc3)cc2)C1 (centres undefined) | 0 | 0 | 0 | 0 | 0 | 0
COC(=O)c1ccc(NC(=S)NCCc2cccc(C)c2)cc1 | 0 | 27.8 | 0 | 0 | 0 | 0
O=C(CCC1CCCN(Cc2cccc3c2OCO3)C1)NCc1ccc(F)c(F)c1 (centres undefined) | 0 | 0 | 42.1 | 0 | 0 | 0
O=C(Nc1ccc(N2CCN(C(=O)c3ccccc3)CC2)c(Cl)c1)c1ccco1 | 0 | 0 | 0 | 0 | 0 | 0
CN(CCc1ccccc1)C(=O)c1[nH]c(C(F)(F)F)nc1-c1ccccc1 | 0 | 0 | 0 | 0 | 0 | 0
Cn1nccc1-c1ccc(C(=O)NCc2ccc(Cl)cc2)c2occc12 | 0 | 0 | 0 | 0 | 0 | 0
CC1CCCN(C(=S)Nc2ccc(S(=O)(=O)N3CCCCC3)cc2)C1 (centres undefined) | 0 | 0 | 0 | 0 | 0 | 0
CCN(CCCNC(=O)C1CCCN(S(=O)(=O)CC)C1)c1cccc(C)c1 (centres undefined) | 0 | 0 | 0 | 0 | 0 | 0
Cc1ccc2nc(-c3ccc(F)cc3)c(CC3CCCCC3)n2c1 | 0 | 0 | - | - | 0 | -
COc1ccccc1N1C(=O)c2cccc3c(N(C)CCO)ccc(c23)C1=O | 0 | 0 | 0 | 0 | 23.9 | 0
CCOC(=O)C1CCCN(C(=S)NC2CCCCC2)C1 (centres undefined) | 0 | 0 | 0 | 0 | 0 | 39.0
CC(=O)NC(C)(c1ccccc1)c1nc(-c2ccc(S(C)(=O)=O)cc2)cs1 (centres undefined) | 0 | 0 | 0 | 0 | 0 | 0
CCN(CC)CC#CCOC(c1ccccc1)c1ccccc1 | 0 | 0 | 94 | 0 | 0 | 0
Cc1occc1C(=O)N1CCC2(CCCN(Cc3ccc(F)c(F)c3)C2)C1 (centres undefined) | 0 | 0 | 65 | 0 | 0 | 0
Cc1cnc(CNC(=O)c2ccc(OC3CCN(C(=O)C4CC4)CC3)cc2)cn1 | 23.2 | 0 | 0 | 0 | 0 | 0
Cc1ccc(S(=O)(=O)Nc2cccc(/C=C/C(=O)O)c2)cc1 | 46 | 0 | 0 | 0 | 0 | 0
O=C(NCCCN1CCOCC1)c1ccc(Cl)c([N+](=O)[O-])c1 | 0 | 0 | 0 | 0 | 0 | 0
COc1cc(/C=C2\SC(=S)N(NC(=O)c3ccc(O)cc3)C2=O)ccc1O | 0 | 0 | 0 | 0 | 60.3 | 37.2
CCOC(=O)C1CCCN(CC(=O)Nc2cc(C)cc(C)c2)C1 (centres undefined) | 0 | 0 | 0 | 0 | 0 | 0
C=C1SC(Nc2c(C)cccc2C)=NC12CCCCC2 | 0 | 0 | 65.9 | 0 | 0 | 0
COc1ccc2c(c1)N(C[C@H](C)CN(C)C)c1ccccc1S2 | 0 | 60 | 99 | 0 | 0 | 0
CN(C)c1ccc(-c2cccc3nccn23)cc1 | 0 | 0 | 0 | 0 | 0 | 0
Cc1noc(C)c1CSc1ccccc1C(=O)Nc1nccs1 | 29.9 | 0 | 0 | 0 | 0 | 0
O=C1NC[C@H](CCCCN2C[C@H](Cc3ccccc3)N(CCC3CCCCC3)C(=O)C2=O)N(CCc2ccccc2)C1=O | 0 | 0 | - | - | 0 | -
Cc1nn(C)c(C)c1N1C(=O)c2cccc3c(Br)ccc(c23)C1=O | 0 | 0 | 0 | 0 | 0 | 0
CC(=O)Nc1ccc(C(=O)N/N=C/c2ccc(F)cc2)cc1 | 0 | 0 | 0 | 0 | 0 | 0
CSc1ccc(CN2CCC(Oc3cccc(C(=O)N4CCCC4)c3)CC2)cc1 | 0 | 69 | 75 | 0 | 0 | 0
Cc1cc(/C=N/NC(=O)c2ccsc2)c(C)n1-c1cnccn1 | 28.2 | 0 | 0 | 0 | 0 | 0
CCCSc1ccc([C@H]2N[C@@](C)(C(=O)OC)[C@H]3C(=O)N(C)C(=O)[C@@H]23)cc1 | 0 | 0 | 0 | 0 | 0 | 0

Source: PubChem (The Scripps Research Institute Molecular Screening Center)
